Active and inactive are the calls of the source.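 How the source made its calls, unless noted: active means inhibition of the reporter signal at or above 50%; inactive means inhibition below 50%.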
Tests used:
[1] = inhibitors of TNFa-induced NFkB p65 translocation, primary screen, imaging, HUVEC, MLSMR starter and 10KST1 sets (AID 438;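 active means inhibition above 20% together with a positive visual image hit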;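 further: compound added about 3h40 before a 20 min TNFalpha stimulation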;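 on inhibition: signal is the nuclear over cytoplasmic p65 intensity ratio per well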); settings: HUVEC TNFa-induced p65 nuclear translocation; cell count: measured here: nuclei count (cytotoxicity indicator), at 2.08 µM; inhibition: at 2 µM, stronger effect = higher value, 0% TNFa-plus-vehicle, 100% no-TNFa wells
[2] = inhibitors of mutant huntingtin aggregation, primary screen, imaging, exon1htt(103Q)mCFP cells, high-content imaging (AID 483;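 active means visual image review flags a hit and inhibition of aggregation exceeds 20%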;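 further: compound exposure lasted 3 days before fixation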;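 on nuclei count: percent of the per-plate median nuclei count of sample wells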); settings: exon1htt(103Q)mCFP cell line, aggregate imaging, at 2 µM; inhibition of aggregation: stronger effect = higher value; nuclei count: measured here: cell count, toxicity
[3] = inhibitors of E-selectin induction by TNFa, primary screen, imaging, HUVEC, immunofluorescence, MLSMR starter and 10KST1 sets (AID 487;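 active means visually confirmed hit in the image check and inhibition above 20%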;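 on inhibition: signal is fraction of cell area covered by stained E-selectin grains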;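 on nuclei count: 100% = median nuclei count of all wells on the same plate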); settings: HUVEC TNFalpha-induced E-selectin immunofluorescence imaging, at 2 µM; inhibition: stronger effect = higher value; nuclei count: measured here: cell number, toxicity
[4] = target: Voltage-gated potassium channel subunit beta-2 (Rattus norvegicus) (UniProt P62483); assay: KvBeta enzyme negative modulators, primary screen, biochemical, NADPH fluorescence (AID 622;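 active means fluorescence slope higher than the sample average by over 3 SD, cut at about -0.22 in these data, passing the limit was not always enough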;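 further: slope of raw intensity against log time taken from 70 to 1610 s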); settings: recombinant KvBeta, 4-cyanobenzaldehyde reduction, at 10 µM, stronger effect = higher value
Voltage-gated potassium channel subunit beta-2 (Rattus norvegicus), sequence (P62483 whole entry, looked up): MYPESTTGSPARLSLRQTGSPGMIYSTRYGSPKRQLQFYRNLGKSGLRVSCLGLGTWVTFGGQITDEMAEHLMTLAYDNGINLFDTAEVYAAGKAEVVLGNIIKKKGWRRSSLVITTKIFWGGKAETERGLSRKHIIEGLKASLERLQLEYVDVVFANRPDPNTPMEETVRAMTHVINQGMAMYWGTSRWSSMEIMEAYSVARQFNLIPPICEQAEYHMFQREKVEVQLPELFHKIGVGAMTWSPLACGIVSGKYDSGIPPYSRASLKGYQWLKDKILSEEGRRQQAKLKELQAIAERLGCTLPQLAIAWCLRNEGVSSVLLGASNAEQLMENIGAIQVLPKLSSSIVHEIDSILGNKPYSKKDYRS

[5] = target: Voltage-gated potassium channel subunit beta-2 (Rattus norvegicus) (UniProt P62483); assay: KvBeta positive modulators, primary screen, biochemical, NADPH fluorescence (AID 623;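 active means NADPH fluorescence slope more negative than the mean of all samples by about 3 SD, 99.7% confidence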;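 further: fluorescence intensity change per second fitted from 20 to 320 s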); settings: Recombinant KvBeta, NADPH fluorescence decrease slope, 10 min; at 10 µM; stronger effect = lower value
[6] = target: Muscarinic acetylcholine receptor M4 (Homo sapiens) (UniProt P08173); assay: compounds altering M4/GIRK thallium flux, either direction, primary screen, M4 allosteric agonist project, cell-based, HEK293 M4/GIRK, BTC-AM (AID 625;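 active means fluorescence slope after compound addition differing from the mean of all tested samples at 99.7% confidence, mostly higher but some lower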;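 further: thallium influx through GIRK channels coupled to M4 in HEK293 cells with BTC-AM dye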); settings: at 10 µM, actives lie on both sides
Muscarinic acetylcholine receptor M4 (Homo sapiens), sequence (P08173 whole entry, looked up): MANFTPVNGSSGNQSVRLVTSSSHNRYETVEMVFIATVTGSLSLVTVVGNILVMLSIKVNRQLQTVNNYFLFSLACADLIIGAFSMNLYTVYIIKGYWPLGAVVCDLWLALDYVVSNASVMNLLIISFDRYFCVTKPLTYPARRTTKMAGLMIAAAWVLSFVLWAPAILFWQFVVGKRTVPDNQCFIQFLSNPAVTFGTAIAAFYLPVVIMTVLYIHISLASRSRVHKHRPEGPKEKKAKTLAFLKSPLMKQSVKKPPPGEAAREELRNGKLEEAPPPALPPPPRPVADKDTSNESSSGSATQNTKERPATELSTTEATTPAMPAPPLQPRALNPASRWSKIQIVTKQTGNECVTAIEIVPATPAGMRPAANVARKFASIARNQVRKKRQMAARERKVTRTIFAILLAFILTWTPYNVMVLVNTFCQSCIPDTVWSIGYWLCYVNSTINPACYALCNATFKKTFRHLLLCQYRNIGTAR
Method in brief: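 Material: HEK293 cells with M4 receptor and GIRK channels; Times: cells overnight at 37 °C, BTC-AM loading 1 h, reads 2 min total; Technique: kinetic BTC-AM fluorescence sampled at 1 Hz, 10 s pre-addition baseline; Read-out basis: slope over 15–24 s of trace normalized to starting intensity; Controls: carbachol positive, DMSO negative.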

[7] = inhibitors of Sendai virus-induced IRF3 signaling, primary screen, TLR/RLR signaling modifier project, cell-based, Sendai virus stimulus, luciferase, 10K MLSCN set (AID 602276;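 active means inhibition at or above 50% at 10 µM; inactive means inhibition below 50%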;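 further: firefly luciferase from ISG56 promoter only with Renilla not read in this screen; 0% = Sendai virus plus DMSO and 100% = medium plus DMSO without virus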); settings: HEK293 RL24 IRF3 luciferase reporter, at 10 µM, stronger effect = higher value
[8] = inhibitors of poly I:C-induced TLR3 signaling, primary screen, cell-based, poly I:C stimulus, luciferase, 10K MLSCN set (AID 602277); settings: HEK293-TLR3 RL24 IRF3 luciferase reporter, at 10 µM, stronger effect = higher value

| SMILES | cell count [1] | inhibition [1] | inhibition of aggregation [2] | nuclei count [2] [%] | inhibition [3] | nuclei count [3] [%] | fluorescence slope [4] | NADPH fluorescence slope [5] | fluorescence slope [6] | inhibition [7] | inhibition [8] |
| --- | --- | --- | --- | --- | --- | --- | --- | --- | --- | --- | --- |
| CCOC(=O)C1CCN(C(=O)C2CCN(S(=O)(=O)c3cc(Cl)ccc3Cl)CC2)CC1 | 738 | -4.9% (inactive) | 14.8% (inactive) | 91.3 | 4.5% (inactive) | 96.7 | -0.542 (inactive) | 2.5e-05 (inactive) | 0.00485 (inactive) | 16% (inactive) | 9.65% (inactive) |
| Cc1cccc(C)c1NC(=O)N1CCN(C2CCCCC2)CC1 | 364 | 1.2% (inactive) | -2% (inactive) | 106 | -8.3% (inactive) | 106 | -0.578 (inactive) | -3.9e-05 (inactive) | 0.00564 (inactive) | -1.81% (inactive) | 18.1% (inactive) |
| CCCC1CC(C)(C(=O)Cn2[nH]c(=O)ccc2=O)OC1=O (centres undefined) | 580 | -22.2% (inactive) | -42.5% (inactive) | 120 | -76% (inactive) | 104 | -0.515 (inactive) | 0.000145 (inactive) | 0.00625 (inactive) | 22.7% (inactive) | 25.6% (inactive) |
| CC(=O)c1c(C)[nH]c(C(=O)NC2=NCCS2)c1C | 459 | -9.6% (inactive) | 15.8% (inactive) | 61.1 | 23.6% (inactive) | 95.2 | -0.571 (inactive) | -1.9e-05 (inactive) | 0.00678 (inactive) | -2.52% (inactive) | -11.8% (inactive) |
| CCCc1cc(-c2n[nH]c(C)c2-c2ccc(C(=O)OCC)o2)c(O)cc1O | 651 | 2% (inactive) | -2.2% (inactive) | 88.5 | -35.2% (inactive) | 113 | -0.571 (inactive) | -2e-05 (inactive) | 0.00514 (inactive) | 12.8% (inactive) | 17.9% (inactive) |
| N#CCSc1nc(-c2ccccc2)cs1 | 371 | 5% (inactive) | 1.3% (inactive) | 103 | -25.1% (inactive) | 109 | -0.566 (inactive) | -1.8e-05 (inactive) | 0.0051 (inactive) | -34.5% (inactive) | -75.5% (inactive) |
| COc1cc2c(cc1OC)CN(Cc1nc3ccsc3c(=O)[nH]1)CC2 | 335 | -6.2% (inactive) | 26.3% (inactive) | 93 | -5.2% (inactive) | 110 | -0.579 (inactive) | -3.9e-05 (inactive) | 0.0061 (inactive) | 24.1% (inactive) | 41.1% (inactive) |
| COC(=O)c1ccc(CSc2nc3c(cnn3-c3ccc(C)c(C)c3)c(=O)[nH]2)o1 | 433 | 9.3% (inactive) | 2.1% (inactive) | 98.4 | -55.6% (inactive) | 108 | -0.388 (inactive) | 0.000113 (inactive) | 0.0057 (inactive) | 8.02% (inactive) | 13.9% (inactive) |
| O=C(Cn1c(=O)[nH]c2ccsc2c1=O)N1CCN(c2ccc(F)cc2)CC1 | 654 | -29.9% (inactive) | -0.5% (inactive) | 106 | -34.1% (inactive) | 121 | -0.451 (inactive) | -3e-05 (inactive) | 0.00533 (inactive) | 15.1% (inactive) | 21.3% (inactive) |
| CCOC(=O)c1[nH]c(C)c(C(=O)Nc2ccc(C)c(Cl)c2)c1C | 661 | 0.3% (inactive) | -3.4% (inactive) | 97.4 | -7.5% (inactive) | 96.5 | -0.446 (inactive) | 1.5e-05 (inactive) | 0.00769 (inactive) | 11.7% (inactive) | 11.2% (inactive) |
| O=C(NCc1nnc(SCC(=O)N2CCCCCC2)o1)c1ccco1 | 595 | -15.7% (inactive) | 12.1% (inactive) | 124 | -52.2% (inactive) | 106 | -0.516 (inactive) | -2.1e-05 (inactive) | 0.00384 (inactive) | 6.86% (inactive) | 11% (inactive) |
| CC(C(=O)Nc1ccccc1-c1ccccc1)N1CCN(C(=O)c2ccco2)CC1 (centres undefined) | 546 | -11.2% (inactive) | 14% (inactive) | 75 | -63.4% (inactive) | 97.9 | -0.395 (inactive) | 1.3e-05 (inactive) | 0.00807 (inactive) | 19.8% (inactive) | 33.6% (inactive) |
| CC(=O)NC1=NC(=O)/C(=C/N2CCCCC2)S1 | 391 | -4.7% (inactive) | 1.3% (inactive) | 105 | -11.8% (inactive) | 103 | -0.459 (inactive) | -3.8e-05 (inactive) | 0.00493 (inactive) | 21.1% (inactive) | 16.4% (inactive) |
| COc1ccc(CN2C(=O)c3cccnc3C2Nc2cc(Cl)ccc2OC)cc1 (centres undefined) | 482 | 3% (inactive) | 0.1% (inactive) | 105 | -26.9% (inactive) | 112 | -0.445 (inactive) | 0.00011 (inactive) | 0.00665 (inactive) | -6.43% (inactive) | -6.33% (inactive) |

— PubChem BioAssay
